Active and inactive are the calls of the source.

Sequence of Superoxide dismutase [Cu-Zn] (P00441 whole entry): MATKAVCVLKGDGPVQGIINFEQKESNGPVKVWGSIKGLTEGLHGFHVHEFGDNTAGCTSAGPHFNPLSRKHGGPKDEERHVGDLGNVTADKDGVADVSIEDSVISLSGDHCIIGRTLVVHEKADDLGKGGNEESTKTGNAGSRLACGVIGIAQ

The test system of the first data set is Trypanosoma cruzi. The experiment in a line: Effect on metabolic excretion in epimastigotes of Trypanosoma cruzi assessed as succinate excretion level at IC25 concentration after 72 hrs by nuclear magnetic resonance spectroscopy analysis. The format is ADME, organism-based.
Conditions: not given
A digest of the protocol:
(§1)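 Epimastigote cultures started at 5 × 10^5 cells/mL and given drug at IC25, 72 h at 28 °C. Excreted metabolites assessed by 1H NMR of spent medium, compared with cell-free medium.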
For `Clc1nnc(NCCCn2ccnc2)c2cc3ccccc3cc12`, the Activity is -49%.
Same read-out and setting: then `c1ccc2cc3c(NCCCn4ccnc4)nnc(NCCCn4ccnc4)c3cc2c1`, with -27%.

A further data set relates to Trypanosoma cruzi. In words: Antitrypanosomal activity against trypomastigote of Trypanosoma cruzi infected in BALB/c mouse assessed as reduction of parasitemia at 1 mg/kg, ip for 5 days measured after 40 days postinfection. The format is functional, organism-based.
Conditions: not given
Also noted: dose 1 mg/kg. A digest of the protocol: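 Female BALB/c mice (6–8 weeks, 25–30 g), groups of five, infected ip with 3 × 10^3 metacyclic forms. Dosed 1 mg/kg/day ip for days 7–12 post-infection. Tail blood (5 μL) diluted 1:15 in citrate/lysis buffer pH 7.2; parasites counted in Neubauer chamber; deaths recorded every two days.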
On to `c1ccc2cc3c(NCCc4c[nH]cn4)nnc(NCCc4c[nH]cn4)c3cc2c1`, for which the result was Active.
On the same count and under the same terms, then `c1ccc2cc3c(Nc4cc[nH]n4)nnc(Nc4cc[nH]n4)c3cc2c1` [1,4-BIS(3'-PYRAZOLYLAMINO)BENZO[G]PHTHALAZINE], with “Active”.
On the same count and under the same terms, then `Clc1nnc(NCCCn2ccnc2)c2cc3ccccc3cc12`, with “Active”; and `c1ccc2cc3c(NCCCn4ccnc4)nnc(NCCCn4ccnc4)c3cc2c1`, with “Active”.

Another data set relates to Vero. The experiment in a line: Cytotoxicity against african green monkey Vero cells after 72 hrs by trypan blue assay. Particulars: Chlorocebus sabaeus. The format is cell-based. The essentials:
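Vero cells in MEM with 10% inactivated FCS, pH 7.2, 37 °C, 5% CO2. Seeded at 1 × 10^5 cells/mL and grown 2 days, then exposed 72 h to 1, 10, 25, 50 or 100 μM. Viability scored by trypan blue (0.1%) relative to control; IC50 obtained by linear regression.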
As usually defined, the IC50 is the concentration that gives 50% inhibition. For `c1ccc2cc3c(Nc4cc[nH]n4)nnc(Nc4cc[nH]n4)c3cc2c1` [1,4-BIS(3'-PYRAZOLYLAMINO)BENZO[G]PHTHALAZINE], the half-maximal inhibitory concentration (IC50) was determined as 98.3 µM.

In the next data set the test system is Trypanosoma cruzi. The experiment in a line: Effect on metabolic excretion in epimastigotes of Trypanosoma cruzi assessed as acetate excretion level at IC25 concentration after 72 hrs by nuclear magnetic resonance spectroscopy analysis. The format is ADME, organism-based.
Conditions: not given
The essentials:
as §1
For `Clc1nnc(NCCCn2ccnc2)c2cc3ccccc3cc12`, the Activity is -26%.
On the same count and under the same terms, the same measure for `c1ccc2cc3c(NCCCn4ccnc4)nnc(NCCCn4ccnc4)c3cc2c1`: -22%.

In another data set the test system is Trypanosoma cruzi. The experiment in a line: Antitrypanosomal activity against Trypanosoma cruzi infected in african green monkey Vero cells assessed as reduction of parasite infection rate at IC25 after 10 days. Details: scale not given: the % may be the effect or the level left.
Conditions: not given
The format is functional. The essentials:
(§2)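 Vero cells seeded at 1 × 10^5 cells/well on coverslips and grown 2 days in MEM at 37 °C, 5% CO2. Infected with metacyclic forms at 10:1, obtained by culture in modified Grace's medium at 28 °C for 12 days. Drug present 6 h, then removed by washing; cultures grown 10 days with medium renewed every 48 h. Methanol-fixed, Giemsa-stained; >100 host cells counted; means of four determinations.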
As to `c1ccc2cc3c(Nc4cc[nH]n4)nnc(Nc4cc[nH]n4)c3cc2c1` [1,4-BIS(3'-PYRAZOLYLAMINO)BENZO[G]PHTHALAZINE], the Activity was 63%.
Still for that read-out and setting: the same measure for `O=C(Cn1ccnc1[N+](=O)[O-])NCc1ccccc1` [BENZNIDAZOLE]: 39%.

The test system of another data set is Mus musculus. The experiment in a line: Toxicity in BALB/c mouse assessed as mortality at 5 mg/kg, ip. The format is organism-based. Also noted: dose 5 mg/kg, route intraperitoneal. To be noted: in vivo.
On to `Clc1nnc(NCCCn2ccnc2)c2cc3ccccc3cc12`, for which the Activity entry was “Non-toxic”.
With `c1ccc2cc3c(NCCCn4ccnc4)nnc(NCCCn4ccnc4)c3cc2c1`, the Activity entry is on record as “Non-toxic”.

A further data set has as its target Superoxide dismutase [Cu-Zn] (Homo sapiens, UniProt P00441). The experiment in a line: Inhibition of human Cu-Zn superoxide dismutase assessed as inhibition of NADPH reduction.
Conditions: not given
A digest of the protocol:
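Human erythrocyte CuZn-SOD, purchased, assayed by NAD(P)H oxidation; 1 U gives 50% inhibition of the rate. Compounds at 1, 10, 25, 50, 100 μM. IC50 by linear regression; five determinations; Newman-Keuls test.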
For `Clc1nnc(NCCCn2ccnc2)c2cc3ccccc3cc12`, the half-inhibitory concentration (IC50) worked out at 129 µM.
Regarding `c1ccc2cc3c(NCCCn4ccnc4)nnc(NCCCn4ccnc4)c3cc2c1`, the IC50 came out at 67.9 µM.

For a further data set, the system named is Trypanosoma cruzi. The experiment in a line: Antitrypanosomal activity against trypomastigote of Trypanosoma cruzi infected in BALB/c mouse assessed as increase of host survival at 1 mg/kg, ip for 5 days administered 7 days after infection. The format is functional.
Conditions: not given
The essentials: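 Female BALB/c mice (6-8 weeks, 25-30 g) in groups of five were infected intraperitoneally with T. cruzi metacyclic forms, with circulating parasites confirmed on day 5 by microhematocrit. They were dosed intraperitoneally at 1 mg/kg/day for five consecutive days (days 7-12 post-infection) and compared with infected untreated and uninfected controls. Deaths were recorded every two days.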
For the molecule `c1ccc2cc3c(NCCc4c[nH]cn4)nnc(NCCc4c[nH]cn4)c3cc2c1`, the outcome was Active.
As to `c1ccc2cc3c(Nc4cc[nH]n4)nnc(Nc4cc[nH]n4)c3cc2c1` [1,4-BIS(3'-PYRAZOLYLAMINO)BENZO[G]PHTHALAZINE], the outcome was Active.
The same measure, in the same setting: the same measure for `Clc1nnc(NCCCn2ccnc2)c2cc3ccccc3cc12`: “Active”; for `c1ccc2cc3c(NCCCn4ccnc4)nnc(NCCCn4ccnc4)c3cc2c1`: “Active”.

Staying with this data set, now noted: route intraperitoneal.
As to `O=C(Cn1ccnc1[N+](=O)[O-])NCc1ccccc1` [BENZNIDAZOLE], the Activity came out at 80%.

The subject of the next data set is Trypanosoma cruzi. The experiment in a line: Effect on metabolic excretion in epimastigotes of Trypanosoma cruzi assessed as L-alanine excretion level at IC25 concentration after 72 hrs by nuclear magnetic resonance spectroscopy analysis. The format is ADME, organism-based.
Conditions: not given
The essentials: as §1
Turning to `Clc1nnc(NCCCn2ccnc2)c2cc3ccccc3cc12`, the Activity came out at 61%.
Take `c1ccc2cc3c(NCCCn4ccnc4)nnc(NCCCn4ccnc4)c3cc2c1`: the Activity is reported as 43%.

The test system of the next data set is Trypanosoma cruzi. The experiment in a line: Antitrypanosomal activity against epimastigotes of Trypanosoma cruzi assessed as change in ultrastructural morphological changes at IC25 concentration after 72 hrs by transmission electron microscopy. The format is functional, organism-based.
Conditions: not given
The essentials: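 Epimastigotes at 5 × 10^6 cells/mL cultured with drug at IC25 for 72 h. Pelleted at 400g, washed in PBS, then fixed in 2% formaldehyde-glutaraldehyde in 0.05 M cacodylate pH 7.4 for 2 h at 4 °C before transmission electron microscopy.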
In the case of `c1ccc2cc3c(NCCc4c[nH]cn4)nnc(NCCc4c[nH]cn4)c3cc2c1`, the result was Active.
On the same count and under the same terms, the same measure for `c1ccc2cc3c(Nc4cc[nH]n4)nnc(Nc4cc[nH]n4)c3cc2c1` [1,4-BIS(3'-PYRAZOLYLAMINO)BENZO[G]PHTHALAZINE]: “Active”; for `Clc1nnc(NCCCn2ccnc2)c2cc3ccccc3cc12`: “Active”.

Another data set relates to Trypanosoma cruzi. The experiment in a line: Antitrypanosomal activity against Trypanosoma cruzi infected in african green monkey Vero cells assessed as reduction of trypomastigote number per infected cell at IC25 after 10 days relative to control. The format is functional. Details: scale not given: the % may be the effect or the level left.
Conditions: not given
On to `c1ccc2cc3c(Nc4cc[nH]n4)nnc(Nc4cc[nH]n4)c3cc2c1` [1,4-BIS(3'-PYRAZOLYLAMINO)BENZO[G]PHTHALAZINE], for which the Activity came out at 53%.
On the same count and under the same terms, the same measure for `O=C(Cn1ccnc1[N+](=O)[O-])NCc1ccccc1` [BENZNIDAZOLE]: 43%.

Another data set deals with Trypanosoma cruzi. The experiment in a line: Antitrypanosomal activity against trypomastigote of Trypanosoma cruzi infected in BALB/c mouse assessed as reduction of anti-Trypanosoma cruzi antibody level at 1 mg/kg, ip qd for 5 days measured after 120 days postinfection by ELISA. The format is functional. Particulars: route intraperitoneal. A digest of the protocol: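 Female BALB/c mice (6–8 weeks, 25–30 g; groups of four for serology) infected ip with 3 × 10^3 metacyclic forms. Dosed 1 mg/kg/day ip for five consecutive days, days 7–12 post-infection. Sera diluted 1:100 tested by ELISA against soluble T. cruzi epimastigote Fe-SOD antigen at days 40 and 120. Read at 490 nm; cutoff is negative-control mean + 3 SD.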
For orientation: ELISA stands for enzyme-linked immunosorbent assay.
Take `c1ccc2cc3c(NCCc4c[nH]cn4)nnc(NCCc4c[nH]cn4)c3cc2c1`: the deltaA was determined as 0.044 absorbance units.
On to `c1ccc2cc3c(Nc4cc[nH]n4)nnc(Nc4cc[nH]n4)c3cc2c1` [1,4-BIS(3'-PYRAZOLYLAMINO)BENZO[G]PHTHALAZINE], for which the deltaA amounted to 0.138 absorbance units.
The same measure, in the same setting: then `O=C(Cn1ccnc1[N+](=O)[O-])NCc1ccccc1` [BENZNIDAZOLE], with 0.11 absorbance units; and `Clc1nnc(NCCCn2ccnc2)c2cc3ccccc3cc12`, with -0.151 absorbance units.
For the molecule `c1ccc2cc3c(NCCCn4ccnc4)nnc(NCCCn4ccnc4)c3cc2c1`, the deltaA is 0.266 absorbance units.

Molecular target in another data set: not listed separately
In words: Inhibition of Trypanosoma cruzi iron superoxide dismutase assessed as inhibition of NADPH reduction.
Conditions: not given
A digest of the protocol:
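Maracay epimastigotes sonicated in sucrose/Tris/EDTA buffer, pH 7.8. Clarified supernatant taken through 35–85% ammonium sulfate cut, then desalted into 20 mM phosphate pH 7.8 with 1 mM EDTA. Activity measured by NAD(P)H oxidation; 1 U gives 50% inhibition of the rate. Compounds at 1, 10, 25, 50, 100 μM. IC50 by linear regression; five determinations; Newman-Keuls test.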
In the case of `c1ccc2cc3c(NCCc4c[nH]cn4)nnc(NCCc4c[nH]cn4)c3cc2c1`, the half-maximal inhibitory concentration (IC50) was 29.6 µM.
On the same count and under the same terms, then `c1ccc2cc3c(Nc4cc[nH]n4)nnc(Nc4cc[nH]n4)c3cc2c1` [1,4-BIS(3'-PYRAZOLYLAMINO)BENZO[G]PHTHALAZINE], with 22.9 µM.
As for `Clc1nnc(NCCCn2ccnc2)c2cc3ccccc3cc12`, the IC50 stood at 1.3 µM.
The same measure, in the same setting: then `c1ccc2cc3c(NCCCn4ccnc4)nnc(NCCCn4ccnc4)c3cc2c1`, with 28.3 µM.

In the next data set the test system is Trypanosoma cruzi. The experiment in a line: Antitrypanosomal activity against Trypanosoma cruzi infected in african green monkey Vero cells assessed as reduction of amastigote number per infected cell at IC25 after 10 days relative to control. The format is functional. Details: scale not given: the % may be the effect or the level left.
Conditions: not given
The essentials: as §2
Regarding `c1ccc2cc3c(Nc4cc[nH]n4)nnc(Nc4cc[nH]n4)c3cc2c1` [1,4-BIS(3'-PYRAZOLYLAMINO)BENZO[G]PHTHALAZINE], the Activity turned out to be 40%.
On the same count and under the same terms, then `O=C(Cn1ccnc1[N+](=O)[O-])NCc1ccccc1` [BENZNIDAZOLE], with 15%.

The next data set has as its system Trypanosoma cruzi. The experiment in a line: Antitrypanosomal activity against epimastigote of Trypanosoma cruzi Maracay after 72 hrs. The format is functional, organism-based.
Conditions: not given
A digest of the protocol:
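Maracay strain epimastigotes in exponential phase, obtained in NNN medium with MEM and 20% inactivated FBS and then kept in monophasic MTL culture. Seeded at 2 × 10^6 parasites/mL with 1, 10, 25, 50 or 100 μM compound (0.01% DMSO). Parasites counted by Neubauer hemocytometer at 72 h; IC50 derived.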
For `c1ccc2cc3c(Nc4cc[nH]n4)nnc(Nc4cc[nH]n4)c3cc2c1` [1,4-BIS(3'-PYRAZOLYLAMINO)BENZO[G]PHTHALAZINE], the half-maximal inhibitory concentration (IC50) stood at 32.8 µM.
